Bfl-1 Bim block: disrupts Bim binding to human Bfl-1 | Bead-based flow cytometry, Bim-Bfl-1 binding inhibition | inhibition, % at 10 µM | Q16548 | actives 0.12% (n = 190,000);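 further: 0% = wells without compound plus tracer and 100% = blocker peptide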
Bim-Bcl-W: human Bim-Bcl-W interaction inhibition. bead-based flow cytometry, Bim peptide-Bcl-W binding. inhibition, % at 10 µM. actives 0.02% (n = 190,000);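 further: 0% = bound tracer without compound and 100% = peptide blocker; higher means less fluorescent Bim peptide bound to Bcl-W beads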
Bim-Bcl-B: disrupts Bim peptide binding to human Bcl-B | bead-based flow cytometry | inhibition, % at 10 µM | actives 0.073% (n = 190,000) | AID 951;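 further: 0% = tracer peptide without compound and 100% = reference inhibitor peptide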
Target sequence (Q9HD36 whole entry, looked up): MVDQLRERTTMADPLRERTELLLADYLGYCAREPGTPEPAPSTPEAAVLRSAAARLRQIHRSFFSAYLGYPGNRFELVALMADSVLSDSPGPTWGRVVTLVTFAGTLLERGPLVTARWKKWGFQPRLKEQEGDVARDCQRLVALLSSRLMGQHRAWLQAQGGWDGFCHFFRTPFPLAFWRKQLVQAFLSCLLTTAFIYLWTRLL
Bcl-XL Bim block: disrupts Bim peptide binding to human Bcl-XL; bead flow cytometry, fluorescence; inhibition, % at 10 µM; actives 0.04% (n = 190,000); AID 1007
Target sequence (Q07817 whole entry, looked up): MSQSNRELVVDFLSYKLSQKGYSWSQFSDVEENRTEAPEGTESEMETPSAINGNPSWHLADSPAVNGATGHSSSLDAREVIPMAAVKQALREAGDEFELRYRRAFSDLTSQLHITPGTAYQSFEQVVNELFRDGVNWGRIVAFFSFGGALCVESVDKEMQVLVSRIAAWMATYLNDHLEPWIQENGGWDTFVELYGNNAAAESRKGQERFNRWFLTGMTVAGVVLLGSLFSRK
Bcl-2 Bim block: inhibitors of Bim-Bcl-2 interaction, human; P10415; AID 950; inhibition, % at 10 µM; actives 0.06% (n = 190,000); Bead-based flow cytometry, Bim peptide-Bcl-2 binding; in the data active means inhibition above about 40%;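 further: 0% = no compound wells with probe peptide and 100% = reference peptide inhibitor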
Rad51 HR inh: Rad51 (human) homologous recombination inhibition | Q06609 | hRad51 DNA strand exchange, fluorescence dequenching | inhibition, % at 10 µM | actives 0.085% (n = 200,000);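 active means inhibition above 40% at the single screening dose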;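 further: 0% = DMSO control wells and 100% = blanks with heterologous ssDNA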
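System: hRad51 filaments on single-stranded DNA; reagent: Fluorescein- and BHQ1-tagged 47-mer duplex; compound dosing: one concentration, 10 µM final; timing: filaments 15 min 37 °C, then compound 30 min; measured by: fluorescein emission 520 nm, excitation 485 nm; benchmarks: per-plate controls and blanks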
The depositor's hits bear a star; / = no result shown. A selection: hits, their analogues and other compounds. The true share with any hit is near 0.23%. Unless noted, no stated cut-off is given here; in the data, active means inhibition above about 40%.

SMILES | Bfl-1 Bim block | Bim-Bcl-W | Bim-Bcl-B | Bcl-XL Bim block | Bcl-2 Bim block | Rad51 HR inh
Cc1ccc(CNC(C)(C)CO)cc1 | 2.0 | -1.0 | -1.0 | -6.0 | 2.0 | 15.8
O=C(C[n+]1ccc(-c2nnc3n2CCC3)cc1)c1ccc(Cl)c(Cl)c1 | 2.0 | 25.0 | 43.0* | 14.0 | 11.0 | /
CCN(C(=O)COc1cc(=O)n(CC)c2ccccc12)c1cccc(Cl)c1 | -8.0 | 5.0 | -6.0 | 7.0 | -1.0 | -2.8
CC(=NCCCn1ccnc1)C1=C(O)c2ccccc2C1=O | 63.0* | 11.0 | 86.0* | 18.0 | 87.0* | -6.1
Nc1ccc2c(c1)C(=O)C(=O)c1ccccc1-2 | 0.0 | 5.0 | 5.0 | -9.0 | 4.0 | -9.3
COc1ccc(C(=O)C[n+]2ccc(-c3nnc4n3CCC4)cc2)cc1 | 7.0 | -1.0 | -12.0 | -6.0 | -4.0 | /
O=C(CSc1ccc2nnc(-c3ccccn3)n2n1)Nc1nccs1 | 7.0 | 27.0 | 24.0 | 40.0* | 8.0 | -4.2
CN1CCN(C(=O)c2ccc(S(=O)(=O)c3ccc(Br)cc3)cc2)CC1 | -4.0 | -7.0 | -4.0 | -8.0 | -3.0 | 55.2*
O=C(N/N=C/c1ccncc1)c1cccc(NC(=O)c2ccccc2Cl)c1 | 34.0 | 29.0 | 21.0 | 43.0* | 32.0 | 0.5
Cc1nnc(NC(=O)CSc2nccn2-c2ccc(F)cc2)s1 | -4.0 | 0.0 | -3.0 | -1.0 | -3.0 | -13.7
COC(=O)c1ccccc1N/C=C1\CCc2c(c(C)nn2-c2ccccn2)C1=O | 50.0* | 37.0 | 6.0 | 7.0 | 20.0 | 0.0
COc1ccc(N2CCN(C(=O)c3cn(C)c(=O)c4c3c3ccccc3n4C)CC2)cc1 | -18.0 | -1.0 | -8.0 | -10.0 | -8.0 | 132.4*
O=C1C(=O)c2ccc(-c3ccccc3)cc2-c2ccccc21 | 41.0* | 25.0 | 21.0 | 38.0 | 32.0 | -4.5
CC1(N(O)/C=C2\C=CC=CC2=O)CCCCC1=O (stereo unspecified) | / | / | / | / | / | -3.0
N#CC(C#N)=C1C=CC=CN1/C(=C\c1ccccc1Cl)C(=O)c1ccccc1 | 59.0* | 34.0 | 1.0 | 16.0 | 30.0 | /
CSCC[C@H](NC(=O)OC(C)(C)C)C(=O)N/N=C/c1ccc2nccnc2c1 | / | / | / | / | / | 0.9
CCNC(=S)Nc1cccc(F)c1C | -6.0 | -3.0 | -6.0 | -2.0 | -5.0 | -2.8
CC(C)(C)C(O)/C=C/c1ccc2c(c1)OCO2 (stereo unspecified) | / | / | / | / | / | -0.9
S=c1[nH]cc(-c2ccccc2)n1-c1ccccc1Cl | -14.0 | -3.0 | 26.0 | -4.0 | -12.0 | -7.3
O=C(c1cc(=O)c2ccccc2o1)N1CCN(c2ccccc2F)CC1 | 58.0* | 58.0* | 52.0* | 37.0 | 66.0* | -3.5
Nc1c(C(=O)NCc2ccco2)sc2nc3c(cc12)C(=O)CCC3 | 48.0* | 42.0* | 6.0 | 16.0 | 20.0 | 4.2
CN(CC(=O)O/N=C(\N)c1ccc([N+](=O)[O-])cc1)S(=O)(=O)c1ccccc1 | 6.0 | 12.0 | 72.0* | 18.0 | 38.0 | -8.5
CC(C)(CO)NCc1ccc(Br)cc1 | -5.0 | 0.0 | -4.0 | -4.0 | -1.0 | 43.5*
Cc1cc(-c2nnc(CCC(=O)NC(C)c3ccccc3Cl)o2)no1 (stereo unspecified) | -7.0 | -3.0 | -4.0 | 0.0 | -5.0 | 1.2
COc1ccccc1N(CCN1C(=O)c2cccc3cccc(c23)C1=O)C(=O)c1ccncc1 | 2.0 | -1.0 | 0.0 | 0.0 | 0.0 | 3.2
SMILES | Bfl-1 Bim block | Bim-Bcl-W | Bim-Bcl-B | Bcl-XL Bim block | Bcl-2 Bim block | Rad51 HR inh
Cc1ccc(OCc2nnc(NC(=O)c3ccco3)s2)cc1 | -10.0 | 5.0 | -6.0 | 0.0 | -10.0 | -10.1
CN=C(NC1CCCCC1)c1ccc(Cl)cc1 | 49.0* | 24.0 | -26.0 | 1.0 | 13.0 | /
O=C(COc1ccccc1Br)NCc1ccccn1 | 44.0* | 5.0 | 75.0* | 10.0 | 71.0* | -0.1
O=C(c1cc(=O)c2ccccc2o1)N1CCN(c2cccc(Cl)c2)CC1 | -8.0 | 3.0 | 0.0 | 0.0 | -3.0 | -4.8
CC(C)N=c1scc(-c2ccco2)n1/N=C/c1ccc(O)c(O)c1 | -3.0 | 4.0 | -8.0 | 1.0 | 0.0 | 1.0
COCCN=c1scc(-c2ccco2)n1/N=C/c1ccc(O)c(O)c1O | 41.0* | 24.0 | -10.0 | 8.0 | 18.0 | -30.4
Cc1cc(-c2nnc(CCC(=O)NC(C)c3cccc4ccccc34)o2)no1 (stereo unspecified) | 44.0* | 11.0 | 78.0* | 17.0 | 73.0* | 0.7
O=C1C(C=NCCCn2ccnc2)=C(O)c2ccccc21 | / | / | / | / | / | -2.7
